{"source": "ChEMBL document CHEMBL2331364", "about": "“A synthetic dolastatin 10 analogue suppresses microtubule dynamics, inhibits cell proliferation, and induces apoptotic cell death” (J Med Chem, 2013)", "key": {"Tubulin (Homo sapiens)": {"target": "Tubulin (Homo sapiens) (UniProt P68371+Q9H4B7+P0DPH7+P68366+Q13509+Q71U36+P04350+Q3ZCM7+P07437+P68363+Q9BQE3+Q6PEY2+Q13885+Q9BVA1+Q9BUF5)", "assay": "(§1) Binding affinity to tubulin (unknown origin) after 15 mins by fluorescence spectrophotometry", "assay_type": "protein-complex assay", "in_short": "(§2)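 Goat brain tubulin (2 μM) was incubated with ligand (5–100 μM) in 25 mM Pipes pH 6.8 for 15 min at 25 °C, read with excitation 295 nm and emission 336 nm in a 0.3 cm cell. No inner-filter correction was applied. ΔF was fitted to a quadratic binding equation to give Kd. Value is the average of five independent experiments.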"}, "Tubulin": {"target": "Tubulin", "assay": "as §1", "assay_type": "protein-complex assay, Homo sapiens", "in_short": "as §2"}, "HeLa [1]": {"system": "HeLa", "assay": "Antimitotic activity in human HeLa cells assessed as increase in phosphohistone H3 (Ser10) positive cell population after 24 hrs by fluorescence microscopic analysis", "assay_type": "functional, cell-based"}, "HeLa [2]": {"system": "HeLa", "assay": "Cell cycle arrest in human HeLa cells assessed as accumulation at G2/M phase at 45 nM after 24 hrs by propidium iodide staining-based flow cytometry (reference value: 4%)", "assay_type": "functional"}, "HeLa [3]": {"system": "HeLa", "assay": "Antimitotic activity in human HeLa cells assessed as increase in phosphohistone H3 (Ser10) positive cell population at 15 nM after 24 hrs by fluorescence microscopic analysis (reference value: 3 +/- 0.3 %)", "assay_type": "functional"}, "HeLa [4]": {"system": "HeLa", "assay": "Induction of mitotic microtubule depolymerization in human HeLa cells at 15 nM after 24 hrs by Hoechst 33258 dye-based fluorescence microscopy", "assay_type": "cell-based"}, "MCF7 [5]": {"system": "MCF7", "assay": "Inhibition of microtubule (unknown origin) dynamics in GFP-tubulin transfected human MCF7 cells assessed as decrease in microtubule shortening length at 15 nM by confocal laser scanning microscopy relative to control", "assay_type": "cell-based", "in_short": "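EGFP-tubulin transfected MCF-7 cells were treated with vehicle or 15 nM, and individual microtubules were tracked by confocal laser scanning microscopy, 20 microtubules per condition. Life-history parameters were derived as previously described. Significance was tested by one-way ANOVA.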"}, "MCF7 [6]": {"system": "MCF7", "assay": "Inhibition of microtubule (unknown origin) dynamics in GFP-tubulin transfected human MCF7 cells assessed as microtubule rescue events at 15 nM by confocal laser scanning microscopy (reference value: 10 +/- 2 events/min)", "assay_type": "cell-based", "in_short": "(§3)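 EGFP-tubulin-transfected MCF-7 cells grown in EMEM with 10% FBS at 37 °C in 5% CO2, exposed to 15 nM compound (DMSO vehicle) or vehicle. Individual microtubules were followed by time-lapse confocal laser scanning microscopy and life-history traces were recorded. Kinetic parameters were derived from these traces, 20 microtubules per condition. Significance was tested by one-way ANOVA.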"}, "MCF7 [7]": {"system": "MCF7", "assay": "Induction of mitotic microtubule depolymerization in human MCF7 cells at 15 nM after 48 hrs by Hoechst 33258 dye-based fluorescence microscopy", "assay_type": "cell-based"}, "HeLa [8]": {"system": "HeLa", "assay": "Induction of apoptosis in human HeLa cells assessed as genomic DNA fragmentation at 7 to 30 nM after 40 hrs by ethidium bromide staining-based electrophoresis", "assay_type": "functional, cell-based"}, "HeLa [9]": {"system": "HeLa", "assay": "Induction of mitotic microtubule depolymerization in human HeLa cells at 30 nM after 24 hrs by Hoechst 33258 dye-based fluorescence microscopy", "assay_type": "cell-based"}, "Homo sapiens": {"species": "Homo sapiens", "assay": "Inhibition of microtubule (unknown origin) assembly at 1 to 10 uM incubated for 15 mins prior to GTP addition measured for 30 mins by 90 degree light scattering-based fluorescence spectrophotometric method", "in_short": "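MAP-rich tubulin (1 mg/mL) was preincubated with 1, 3, 5 or 10 μM in PEM buffer (25 mM Pipes pH 6.8, 3 mM MgCl2, 1 mM EGTA) for 15 min on ice. GTP (1 mM) was then added and assembly monitored by 90° light scattering at 400 nm for 30 min at 37 °C.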"}, "MCF7 [10]": {"system": "MCF7", "assay": "Inhibition of microtubule (unknown origin) dynamics in GFP-tubulin transfected human MCF7 cells assessed as microtubule growth time at 15 nM by confocal laser scanning microscopy (reference value: 37 +/- 6 %)", "assay_type": "cell-based", "parameters": "scale not given: the % may be the effect or the level left", "in_short": "as §3"}, "HeLa [11]": {"system": "HeLa", "assay": "Cytotoxicity against human HeLa cells after 24 to 48 hrs by trypan blue assay", "assay_type": "functional, cell-based", "in_short": "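Cells were seeded at 1 × 10^5 cells/mL, grown 24 h at 37 °C in 5% CO2, then given vehicle (0.1% DMSO) or 1–80 nM for a further 24 or 48 h. Attached plus floating cells were counted after trypan blue staining. Percent inhibition was plotted against concentration to give IC50. Average of three independent experiments.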"}, "Tubulin (Capra hircus)": {"system": "Tubulin (Capra hircus)", "assay": "Inhibition of goat brain microtubule GTPase activity using GTP as substrate assessed as reduction of inorganic phosphate release at 2 uM incubated for 10 mins prior to substrate addition measured after 10 mins by ammonium molybdate malachite green assay relative to control"}, "HeLa [12]": {"system": "HeLa", "assay": "Induction of apoptosis in human HeLa cells assessed as late apoptotic cells at 30 nM after 24 hrs by annexin V/propidium iodide staining-based FACS flow cytometry", "assay_type": "functional, cell-based", "in_short": "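HeLa cells were grown with vehicle (0.1% DMSO) or 7, 15 and 30 nM for 24 h and stained with an annexin V/propidium iodide kit. Stage was scored as annexin V-positive with weak PI (early/mid) or positive for both (late).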"}, "HeLa [13]": {"system": "HeLa", "assay": "Induction of apoptosis in human HeLa cells assessed as caspase-3 activation at 30 nM after 24 hrs by Western blot analysis", "assay_type": "functional, cell-based", "in_short": "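HeLa cells were treated with vehicle or 30 nM for 24 h and washed twice in PBS. Lysates were Western blotted with antibodies to JNK1, phospho-JNK, procaspase-3 and PARP.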"}, "HeLa [14]": {"system": "HeLa", "assay": "Induction of mitotic microtubule depolymerization in human HeLa cells assessed as unorganized chromosomes at metaphase plate at 15 nM after 24 hrs by Hoechst 33258 dye-based fluorescence microscopy", "assay_type": "cell-based"}, "HeLa [15]": {"system": "HeLa", "assay": "Inhibition of microtubule-kinetochore attachment in human HeLa cells assessed as BubR1 accumulation at kinetochoric region at 15 to 45 nM after 24 hrs by Hoechst 33258 dye-based Hec1 staining assay", "assay_type": "cell-based"}, "HeLa [16]": {"system": "HeLa", "assay": "Induction of apoptosis in human HeLa cells assessed as apoptotic cells at 35 nM after 10 hrs by annexin V-FITC/propidium iodide staining-based FACS analysis", "assay_type": "functional", "in_short": "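HeLa cells were exposed to 35 nM for 10 or 24 h, stained with annexin V and propidium iodide using a kit, and apoptotic cells were quantified by FACS. Nocodazole (700 nM) served as comparator.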"}, "HeLa [17]": {"system": "HeLa", "assay": "Induction of interphase microtubule depolymerization in human HeLa cells at 35 nM after 3 hrs by Hoechst 33258 dye-based fluorescence microscopy", "assay_type": "cell-based", "in_short": "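HeLa cells were given a brief 3 h exposure to 35 nM. Interphase microtubules were then immunostained and examined by fluorescence microscopy.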"}, "HeLa [18]": {"system": "HeLa", "assay": "Antimitotic activity in human HeLa cells assessed as increase in phosphohistone H3 (Ser10) positive cell population at 7 nM after 24 hrs by fluorescence microscopic analysis (reference value: 3 +/- 0.3 %)", "assay_type": "functional"}, "HeLa [19]": {"system": "HeLa", "assay": "Inhibition of mitosis in human HeLa cells assessed as mitotic index ratio at 7 nM after 24 hrs by Hoechst 33258 DNA staining assay (reference value: 3.2)", "assay_type": "functional", "in_short": "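HeLa cells were treated with vehicle or 7, 15 or 30 nM compound for 24 or 48 h. DNA was stained with Hoechst 33258, and mitotic cells were counted by fluorescence microscopy to give the mitotic index, compared against vehicle-treated cells.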"}}, "note": "pIC50, pKd: −log10 of the molar value. The source made the active and inactive calls. The rule behind the calls is not given here.", "data": [{"smiles": "CC[C@H](C)[C@@H]([C@@H](CC(=O)NC[C@H]1O[C@H](C(=O)NCCc2ccccc2)[C@@H](OC)[C@@H]1OC)OC)N(C)C(=O)[C@@H](NC(=O)[C@@H](NC)C(C)C)C(C)C", "values": [{"measurement": "Activity", "setting": "Tubulin (Homo sapiens)", "value": "Dose-dependent effect"}, {"measurement": "pKd", "setting": "Tubulin", "value": 4.53}, {"measurement": "Activity", "setting": "HeLa [1]", "value": "Dose-dependent effect"}, {"measurement": "Activity", "setting": "HeLa [2]", "value": 17, "unit": "%"}, {"measurement": "Activity", "setting": "HeLa [3]", "value": 11, "unit": "%"}, {"measurement": "Activity", "setting": "HeLa [4]", "value": "Active"}, {"measurement": "inhibition", "setting": "MCF7 [5]", "value": 44, "unit": "%"}, {"measurement": "Activity", "setting": "MCF7 [6]", "value": 12, "unit": "min⁻¹"}, {"measurement": "Activity", "setting": "MCF7 [7]", "value": "Active"}, {"measurement": "Activity", "setting": "HeLa [8]", "value": "Active"}, {"measurement": "Activity", "setting": "HeLa [9]", "value": "Active"}, {"measurement": "inhibition", "setting": "Homo sapiens", "value": "Active"}, {"measurement": "Activity", "setting": "MCF7 [10]", "value": 21, "unit": "%"}, {"measurement": "pIC50", "setting": "HeLa [11]", "value": 8.17}, {"measurement": "inhibition", "setting": "Tubulin (Capra hircus)", "value": 17, "unit": "%"}, {"measurement": "Activity", "setting": "HeLa [12]", "value": "Active"}, {"measurement": "Activity", "setting": "HeLa [13]", "value": "Active"}, {"measurement": "Activity", "setting": "HeLa [14]", "value": "Active"}, {"measurement": "Activity", "setting": "HeLa [15]", "value": "Active"}, {"measurement": "Activity", "setting": "HeLa [16]", "value": 22.4, "unit": "%"}, {"measurement": "Activity", "setting": "HeLa [17]", "value": "Active"}, {"measurement": "Activity", "setting": "HeLa [18]", "value": 6.6, "unit": "%"}, {"measurement": "Ratio", "setting": "HeLa [19]", "value": 6}]}]}
